Measurements gathered from unrelated publications.
Protocols differ between the studies behind these lines. pIC50: −log10 of the molar value.
Cell line: Vero
Read-out: cell growth or viability

O=C(CN1C(=O)SC(=Cc2ccc(Cl)cc2Cl)C1=O)Nc1ccc(C(=O)NNC(=O)c2ccccc2)cc1
pIC50 (MTS): 5.40

Cc1ccc2c(-c3cc4c(CN5CCN(Cc6ccccn6)CC5)cnc(C)c4o3)cc(=O)oc2c1
pIC50 (MTT; 72 h): 4.22

S=c1nc(-c2ccc(Nc3nnc(-c4ccc(Cl)cc4)c4ccccc34)cc2)cc(-c2ccccc2)[nH]1
pIC50: 5.39

C#Cc1cccc(Nc2ncnc3cc(OCCOC)c(OCCOC)cc23)c1
pIC50 (MTT; 72 h): 4.17

COc1ccc(NC(=O)C2=C(C)NC(C)=C(C(=O)Nc3cc(OC)c(Cl)cc3OC)C2c2ccccc2)c(OC)c1 (stereo not shown)
pIC50 (MTT): 4.22

Clc1ccc(-c2nnc(Nc3ccc(C4=NNC(c5ccc(Cl)cc5)C4)cc3)c3ccccc23)cc1 (stereo not shown)
pIC50: 5.37

COc1ccc(NC(=O)C2=C(C)NC(C)=C(C(=O)Nc3ccc(OC)cc3OC)C2c2ccc(Cl)cc2)c(OC)c1
pIC50 (MTT): 4.12

COC(=O)c1ccc(NC(=O)Cn2c(=O)c3cc(I)ccc3n(Cc3ccccc3)c2=O)cc1
pIC50: 4.30

COc1cc(NC(=O)C2=C(C)NC(C)=C(C(=O)Nc3cc(OC)c(Cl)cc3OC)C2c2ccco2)c(OC)cc1Cl
pIC50 (MTT): 4.16

Cc1ccc2c(-c3cc4c(CNCc5cccnc5)cnc(C)c4o3)cc(=O)oc2c1C
pIC50 (MTT; 72 h): 4.01

COc1ccc(NC(=O)C2=C(C)NC(C)=C(C(=O)Nc3cc(OC)c(Cl)cc3OC)C2c2ccc(O)cc2)c(OC)c1 (stereo not shown)
pIC50 (MTT): 4.22

O=c1nc(-c2ccc(Nc3nnc(-c4ccc(Cl)cc4)c4ccccc34)cc2)cc(-c2ccccc2)[nH]1
pIC50: 5.40

CNC(=O)c1ccc(NC(=O)Cn2c(=O)c3cc(I)ccc3n(Cc3ccccc3)c2=O)cc1
pIC50: 4.33

Oc1ccc(C2CC(c3ccc(Nc4nnc(-c5ccc(Cl)cc5)c5ccccc45)cc3)=NN2)cc1 (stereo not shown)
pIC50: 5.36

Cc1cc(C)n(-c2ccc(NC(=O)Cn3c(=O)c4cc(I)ccc4n(Cc4ccccc4)c3=O)cc2)n1
pIC50: 4.34

COc1ccc(NC(=O)C2=C(C)NC(C)=C(C(=O)Nc3cc(OC)c(Cl)cc3OC)C2c2ccco2)c(OC)c1 (stereo not shown)
pIC50 (MTT): 4.17

Cc1ncc(CN2CCc3ccccc3C2)c2cc(C(=O)c3ccc4c(c3)OCCO4)oc12
pIC50 (MTT; 72 h): 3.74

COc1ccc(C2CC(c3ccc(Nc4nnc(-c5ccc(Cl)cc5)c5ccccc45)cc3)=NN2)cc1 (stereo not shown)
pIC50: 5.49

O=C(Cn1c(=O)c2cc(I)ccc2n(Cc2ccccc2)c1=O)Nc1ccc(-c2nnc(S)o2)cc1
pIC50: 4.36
